# Screening results: PubChem, Sanford-Burnham Center for Chemical Genomics
# In the library only some 1.3% were active in any assay of this set; here they are far more common.
# Diaphorase inh: counter-screen for diaphorase-based assays: diaphorase inhibitors and chemical oxidizers; diaphorase resazurin-to-resorufin fluorescence, NADH, 16 min; bacterial (C. kluyveri) enzyme, not human; inhibition, % at 20 µM; 190,000 compounds, 0.69% hits;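 active means primary screen inhibition at 20 µM above a set limit, cut at about 50% in these data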
#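 Benchmarks: positive control wells lacking NADH, neutral wells with DMSO only. System: bacterial diaphorase enzyme (C. kluyveri). Input: 0.14 U/mL diaphorase, enzyme working solution. Detection: resorufin fluorescence, excitation 544 nm, emission 590 nm. Times: 16-min room-temperature incubation before reading.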
# PfG6PD inh: PfG6PD (Plasmodium falciparum) enzyme inhibition; inhibition, % at 20 µM; PfGluPho enzyme, NADPH resazurin-diaphorase fluorescence; 350,000 compounds, 0.78% hits;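 active means inhibition reaching at least a set limit at 20 µM in the primary screen, cut at about 59% in these data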
# G6PDH counter: inhibits Leuconostoc G6PDH, flagging false hits in G6PDH-based assays; Purified L. mesenteroides G6PDH, diaphorase/resazurin coupled fluorescence, 45 min; inhibition, % at 5 µM; AID 1020; 200,000 compounds, 0.12% hits; in the data active means inhibition above about 50%
# HKDC1 inhibitor: blocks human hexokinase HKDC1 activity | Q2TB90 | 340,000 compounds, 0.16% hits | recombinant HKDC1, G6PDH/diaphorase resazurin coupled fluorescence | inhibition, % at 20 µM;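 active means inhibition above about 35% when tested at 20 µM, limit read from the data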
# Target sequence (Q2TB90 whole entry, looked up): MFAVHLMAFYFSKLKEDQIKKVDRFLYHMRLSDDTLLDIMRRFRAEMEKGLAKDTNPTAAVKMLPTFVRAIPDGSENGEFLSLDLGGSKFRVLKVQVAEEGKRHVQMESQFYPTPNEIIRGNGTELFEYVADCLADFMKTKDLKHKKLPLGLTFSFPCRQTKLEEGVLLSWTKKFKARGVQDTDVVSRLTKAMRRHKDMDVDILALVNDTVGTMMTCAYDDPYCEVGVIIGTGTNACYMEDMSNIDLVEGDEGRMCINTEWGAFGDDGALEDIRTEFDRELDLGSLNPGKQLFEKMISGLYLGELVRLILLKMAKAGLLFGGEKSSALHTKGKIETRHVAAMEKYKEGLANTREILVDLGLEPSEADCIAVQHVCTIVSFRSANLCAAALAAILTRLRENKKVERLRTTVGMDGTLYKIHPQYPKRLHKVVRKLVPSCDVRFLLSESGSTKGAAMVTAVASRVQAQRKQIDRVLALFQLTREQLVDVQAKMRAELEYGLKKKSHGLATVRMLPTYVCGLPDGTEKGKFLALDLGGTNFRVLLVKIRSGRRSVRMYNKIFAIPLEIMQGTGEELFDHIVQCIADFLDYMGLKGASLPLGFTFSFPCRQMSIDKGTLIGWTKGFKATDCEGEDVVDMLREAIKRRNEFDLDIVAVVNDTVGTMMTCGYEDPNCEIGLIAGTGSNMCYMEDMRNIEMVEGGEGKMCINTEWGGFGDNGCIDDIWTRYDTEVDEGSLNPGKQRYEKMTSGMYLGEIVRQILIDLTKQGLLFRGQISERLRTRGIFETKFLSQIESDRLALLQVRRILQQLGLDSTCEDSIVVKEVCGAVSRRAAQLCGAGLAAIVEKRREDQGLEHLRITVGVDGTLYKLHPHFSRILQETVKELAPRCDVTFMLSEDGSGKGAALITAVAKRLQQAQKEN
#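 Material: recombinant HKDC1 hexokinase; Amount: HKDC1 at 5 µg/mL; Medium: Tris pH 8.0 buffer with MgCl2, Tween-20, BSA, BME; Schedule: 90 min reaction incubation at room temperature, dark; Technique: coupled resazurin fluorescence, excitation 525 nm, emission 613 nm.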
# Hits are given with their value; . = inactive; / = no result shown.
SMILES,Diaphorase inh,PfG6PD inh,G6PDH counter,HKDC1 inhibitor
COC(=O)c1sccc1NC(=O)Nc1ccccc1OC,/,.,/,.
O=C1C2C3C=CC(CO)(O3)C2C(=O)N1c1ccccc1-c1ccccc1 (configuration not stated),.,82,.,.
Nc1nccc(N2CCCCC2)n1,/,.,/,/
O=C(CSc1ccc2nnc(-c3ccc(F)cc3)n2n1)N1CCCc2ccccc21,59,.,.,.
Cc1cc[n+](C2=C([O-])c3ccccc3C(=O)/C2=N\S(=O)(=O)c2cccs2)cc1C,.,.,54.4,.
CC(CCC(C)C(C)(C)C)[C@@H]1CC[C@H]2C3C[C@H](OS(O)(=S)=S)[C@H]4C[C@H](OS(O)(=S)=S)[C@@H](OS(O)(=S)=S)C[C@]4(C)[C@H]3CC[C@]12C (some centres not stated) (tested in a mixture with another compound),/,.,/,81.2
O=C1CC(c2ccco2)Sc2nc3ccccc3n21 (configuration not stated),51.3,.,.,.
c1ccc(CN2CCC(N3CCC(N4CCCCCC4)CC3)CC2)cc1,/,.,/,.
COc1ccc(-n2ncc(C(C)NS(=O)(=O)c3ccc(C)s3)c2C)cc1 (configuration not stated),/,.,/,.
Cc1c(Br)c(=O)oc2c(Br)c(O)c(O)cc12,75,.,.,.
CCN1CCN(c2cc(N3CCN(C(=O)c4ccco4)CC3)c3c4c(onc24)-c2ccccc2C3=O)CC1,/,67.9,/,.
COc1cc(CN(C)Cc2ccccc2)cc(OC)c1O,.,.,51.4,.
Cc1cccc(NC(=O)COc2coc(CN3CCc4ccccc4C3)cc2=O)c1,/,.,/,.
CC(=O)N[C@@H](CC(=O)O)C(=O)O,/,.,/,.
CN(C)c1ccc(C(CNS(=O)(=O)c2ccc3ccccc3c2)N2CCOCC2)cc1 (configuration not stated),/,.,/,.
CC(NS(=O)(=O)c1cc2c3c(c1)CCC(=O)N3CCC2)c1ccccc1 (configuration not stated),/,.,/,.
C[C@H](CO)N1C[C@H](C)[C@@H](CN(C)S(=O)(=O)c2ccccc2)Oc2ccc(NS(=O)(=O)c3ccccc3)cc2C1=O,/,.,/,.
CCOC(=O)N1CCN(Cc2nc3cc(NC(=O)CC(C)C)ccc3n2CC)CC1,/,.,/,.
COc1cc2nc(=S)n3[nH]c(CCn4c(C)nc5ccccc54)nc3c2cc1OC,88.8,.,.,.
COc1cc([N+](=O)[O-])cc(/C=N/NC(=O)C(C)Nc2cccc3ccccc23)c1O (configuration not stated),70.5,.,.,.
CC(C)C[C@H]1CNC(=S)N1CC1CCN(CCCC2CCCC2)CC1,/,.,/,.
CC1(N=Cc2cc(Cl)ccc2O)COP(=O)(Nc2ccccc2)OC1 (configuration not stated),/,.,/,.
O=C(CSc1nnc(Cc2ccccc2)c(=O)[nH]1)Nc1ccccc1,/,.,/,.
COc1ccc(S(=O)(=O)Nc2ccc3cn[nH]c3c2)cc1C,.,.,.,.
O=c1[nH][nH]c(=S)n1C1CCCCC1,/,95.2,/,.
SMILES,Diaphorase inh,PfG6PD inh,G6PDH counter,HKDC1 inhibitor
C/C(Cn1cnc([N+](=O)[O-])n1)=N\NC(=O)c1ccc(Br)cc1,.,.,.,.
COc1ccc2nc3cccc(OC)c3nc2c1,.,.,51.3,.
COc1ccc([C@@H]2[C@@H]3C(=O)N(C(C)(C)C)C(=O)[C@@H]3[C@]3(Cc4ccc(Cl)cc4)C(=O)N(c4cccc(F)c4)C(=O)N23)cc1,/,.,/,.
O=C1C=C(O)c2cccc3cccc1c23,/,.,/,.
O=C(N/N=C/c1ccco1)c1cccc(N2Cc3ccccc3C2)c1,59.7,.,.,.
O=C1Nc2ccccc2N2CCCC12 (configuration not stated),60.5,/,.,/
COCc1nnc(NC(=O)c2c(-c3c(Cl)cccc3Cl)noc2C)s1,/,.,/,.
Cc1nn(CC(=O)Nc2ccc(Cl)cc2Cl)c(=O)c2ccccc12,/,.,/,.
CC(C)=C[C@@H]1C[C@H](C)[C@H]2CC[C@H](C)c3c(O)c(O)c(C)c1c32,/,79,/,.
CCCC1Nc2ccc(C(=O)O)cc2C2C=CCC12 (configuration not stated),.,.,.,.
CC(C)CC1NC(=O)N(CC(=O)Nc2cc(S(=O)(=O)N3CCOCC3)ccc2Cl)C1=O (configuration not stated),/,.,/,.
